Diaphorase act – counter-screen for diaphorase-based assays: diaphorase activators and chemical reducers | Diaphorase/resazurin coupled assay, resorufin fluorescence, 16 min; hits give high values; 1 = vehicle wells, 0 = NADH-free wells | activation factor at 20 µM | hit rate 0.005% among 190,000 | AID 1229;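 active = diaphorase activity raised at least twofold by the compound at 20 µM; inactive = activation factor below 2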
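test system = bacterial diaphorase enzyme (C. kluyveri) | quantity = enzyme 0.07 U/mL final | reagent = NADH substrate 0.114 mM plus resazurin dye 0.1 mM, final | incubation = 16 min enzyme reaction, ambient temperature | buffer or medium = HEPES pH 7.4 buffer with MgCl2 and Tween 20 | signal = fluorescence of resorufin, 544 nm excitation, 590 nm emission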
WT yeast gro inh – growth inhibition of WT yeast, mitochondrial fusion screen. mitochondrial fusion phenotypic screen, WT strain. inhibition, % at 10 µM. hit rate 2.1% among 190,000. AID 1362; in the data active = inhibition above about 58%; tested in S. cerevisiae
PMI act hi M6P – increases human PMI activity with near-saturating mannose 6-phosphate | P34949 | coupled PMI enzyme assay, resazurin fluorescence, 20 min; hits give high values; 1 = untreated enzyme, 0 = substrate-free blank | activation factor at 20 µM | hit rate 0.34% among 190,000;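 active = activation factor of 2 or more at 20 µM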
Target sequence (P34949 whole entry, looked up): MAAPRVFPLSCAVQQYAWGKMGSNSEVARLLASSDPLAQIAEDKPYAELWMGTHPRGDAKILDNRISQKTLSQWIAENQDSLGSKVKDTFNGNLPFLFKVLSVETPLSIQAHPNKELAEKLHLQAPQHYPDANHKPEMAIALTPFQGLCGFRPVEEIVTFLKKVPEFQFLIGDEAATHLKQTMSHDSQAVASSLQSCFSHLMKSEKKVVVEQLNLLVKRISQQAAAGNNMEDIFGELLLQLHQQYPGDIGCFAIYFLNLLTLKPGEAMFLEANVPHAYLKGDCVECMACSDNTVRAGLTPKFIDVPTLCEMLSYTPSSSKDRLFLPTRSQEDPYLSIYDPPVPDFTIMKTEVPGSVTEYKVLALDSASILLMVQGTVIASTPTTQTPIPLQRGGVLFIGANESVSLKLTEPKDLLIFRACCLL
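Test system: human phosphomannose isomerase with PGI, G6PDH, diaphorase coupling enzymes; Amount: PMI at 15 ng/mL final; Reagent: Mannose-6-phosphate 1.0 mM (near-saturating) plus 0.22 mM NADP+; Timing: 20 min, room temperature; Technique: resorufin fluorescence at Ex 544/Em 590 nm; Dosing: 20 µM single dose.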
L major viab – inhibitors of Leishmania major promastigote growth | Leishmania major promastigotes, resazurin fluorescence viability | AID 1063 | hit rate 9% among 200,000 | inhibition, % at 10 µM; in the data active = inhibition above about 50%;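 also: promastigotes grown with compound for 44 hours at 28 °C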
PMI activator – phosphomannose isomerase (human) activation | purified human PMI, coupled resazurin fluorescence, 20 min; hits give high values; 1 = vehicle control, 0 substrate-free wells | activation factor at 20 µM | hit rate 0.005% among 190,000 | AID 1214;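 active = activation factor of 2 or more at 20 µM, relative to plate controls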
* = called active by the depositor. The list is not random: actives were taken first. Their share in the collection is about 10%.

How did c1ccc(COc2cccc(CNCc3cccs3)c2)cc1 do in these assays?
Diaphorase act: 0.9; WT yeast gro inh: -6.1; PMI act hi M6P: 1; L major viab: 98.3*; PMI activator: 1

What do the screens show for `CCCSC1=C(C#N)C(c2cccs2)C(C(=O)Nc2ccccc2)=C(C)N1` (centres undefined)?
Diaphorase act: 0.8; WT yeast gro inh: 23.8; PMI act hi M6P: 1; L major viab: 89.0*; PMI activator: 1

Results for OCCN(CCO)CC(O)COCCC12CC3CC(CC(C3)C1)C2 (centres undefined) ?
Diaphorase act: 1; WT yeast gro inh: 9.1; PMI act hi M6P: 1.2; L major viab: 71.1*; PMI activator: 1.1

What do the screens show for `Cc1ccc(C)c(CN2C(=O)C3(OCCCO3)c3ccccc32)c1`?
Diaphorase act: 0.8; WT yeast gro inh: 24.8; PMI act hi M6P: 1; L major viab: 57.9*; PMI activator: 1

What do the screens show for `O=S(=O)(NCc1ccc2c(c1)OCO2)c1cccc2cccnc12`?
Diaphorase act: 1; WT yeast gro inh: -5.7; PMI act hi M6P: 1; L major viab: 92.3*; PMI activator: 0.9

How did C/C(Cn1nnc([N+](=O)[O-])n1)=N\NC(=O)c1ccccc1 do in these assays?
Diaphorase act: 0.8; WT yeast gro inh: 5.7; PMI act hi M6P: 0.6; L major viab: 84.1*; PMI activator: 1

Results for Cc1ccc(-n2c(C)cc(C(=O)COC(=O)c3ccc[nH]c3=O)c2C)cc1 ?
Diaphorase act: 0.9; WT yeast gro inh: 28.7; PMI act hi M6P: 1; L major viab: 70.2*; PMI activator: 0.9

What do the screens show for `CCOc1ccc(-n2c(SCc3ccc([N+](=O)[O-])cc3)nnc2-c2ccc(OC)cc2)cc1`?
Diaphorase act: 1; WT yeast gro inh: 21.8; PMI act hi M6P: 1; L major viab: 36.6; PMI activator: 0.9

How did O=C(Oc1ccc2ccccc2c1Cl)N1CCCCCC1 do in these assays?
Diaphorase act: 0.9; WT yeast gro inh: 81.1*; PMI act hi M6P: 0.9; L major viab: -1.5; PMI activator: 0.9

What do the screens show for `CCc1n(CC(O)COC2CCCCC2)c2ccccc2[n+]1C` (centres undefined)?
Diaphorase act: 1; WT yeast gro inh: 12.6; PMI act hi M6P: 0.8; L major viab: -1.5; PMI activator: 0.8

What do the screens show for `COc1ccccc1N1CCN(C(=O)c2c(-c3ccccc3Cl)noc2C)CC1`?
Diaphorase act: 0.9; WT yeast gro inh: 29.5; PMI act hi M6P: 1; L major viab: 7.6; PMI activator: 1

How did CC(=O)Nc1ccc(C(=O)NCC(=O)OCc2c(F)cccc2Cl)cc1 do in these assays?
Diaphorase act: 0.9; WT yeast gro inh: 6.8; PMI act hi M6P: 0.9; L major viab: 0.8; PMI activator: 0.9

How did CCCOc1ncnc2c1[nH]c1ccccc12 do in these assays?
Diaphorase act: 0.9; WT yeast gro inh: -3.9; PMI act hi M6P: 0.9; L major viab: 47.0; PMI activator: 0.9

Results for CSC1=NC(C)(C)C=C(/C=C/c2ccc(Cl)cc2)N1 ?
Diaphorase act: 0.9; WT yeast gro inh: 21.4; PMI act hi M6P: 1.4; L major viab: 100.4*; PMI activator: 1.5

How did COC(=O)CSc1ncccc1-c1nc2ccccc2[nH]1 do in these assays?
Diaphorase act: 0.8; WT yeast gro inh: 14.3; PMI act hi M6P: 1.1; L major viab: -1.0; PMI activator: 0.9

How did c1ccc(-c2nc3c(ccc4ccccc43)[nH]2)nc1 do in these assays?
Diaphorase act: 0.9; WT yeast gro inh: 36.6; PMI act hi M6P: 0.8; L major viab: 100.4*; PMI activator: 0.9

How did COc1cccc(C(=O)C2CCCN(C(=O)CCC3=NNC(=O)CC3)C2)c1 (centres undefined) do in these assays?
Diaphorase act: 1.1; WT yeast gro inh: -8.2; PMI act hi M6P: 1.1; L major viab: 23.3; PMI activator: 1.1

What do the screens show for `COCC(=O)N1CCCC(C(=O)c2ccc(-c3ccccc3)c(F)c2)C1` (centres undefined)?
Diaphorase act: 0.9; WT yeast gro inh: 58.6*; PMI act hi M6P: 1; L major viab: 0.0; PMI activator: 1

Results for Cc1ccc(OCCSc2nc3ncnc(N)c3[nH]2)cc1 ?
Diaphorase act: 0.8; WT yeast gro inh: 17.7; PMI act hi M6P: 0.9; L major viab: 9.0; PMI activator: 0.9

How did CC(C)c1[nH]nc2c1C(C(C)C)C(C#N)=C(N)O2 (centres undefined) do in these assays?
Diaphorase act: 0.8; WT yeast gro inh: -3.3; PMI act hi M6P: 0.9; L major viab: 68.7*; PMI activator: 1

How did CC(C)CC(NC(N)=O)C(=O)NCCc1ccc(Cl)cc1 (centres undefined) do in these assays?
Diaphorase act: 0.9; WT yeast gro inh: -0.5; PMI act hi M6P: 1; L major viab: -0.9; PMI activator: 1

How did O=S(=O)(NCc1ccccc1F)c1cccc(S(=O)(=O)N2CCOCC2)c1 do in these assays?
Diaphorase act: 1; WT yeast gro inh: -5.3; PMI act hi M6P: 1; L major viab: 11.2; PMI activator: 1

Results for O=C(Nc1nccs1)c1ccc(-c2cccc([N+](=O)[O-])c2)o1 ?
Diaphorase act: 1; WT yeast gro inh: 15.2; PMI act hi M6P: 1.1; L major viab: 11.2; PMI activator: 1.1

How did CC(=O)Nc1ccc(OCC(=O)N2CCC(Cc3ccccc3)CC2)cc1 do in these assays?
Diaphorase act: 0.9; WT yeast gro inh: -7.3; PMI act hi M6P: 1; L major viab: 3.8; PMI activator: 1

Results for O=C(CCN1C(=O)/C(=C\c2ccccc2Cl)SC1=S)N1CCN(c2ccccc2)CC1 ?
Diaphorase act: 1; WT yeast gro inh: -7.3; PMI act hi M6P: 1; L major viab: 90.6*; PMI activator: 1

How did CC(C)(C)NC(=O)C1Cc2ccccc2CN1C(=O)Nc1ccccc1Cl (centres undefined) do in these assays?
Diaphorase act: 0.9; WT yeast gro inh: 0.8; PMI act hi M6P: 1; L major viab: 5.8; PMI activator: 1

Results for CN(C)S(=O)(=O)N1CCCC(C(=O)c2ccc(C(F)(F)F)cc2)C1 (centres undefined) ?
Diaphorase act: 0.8; WT yeast gro inh: 2.5; PMI act hi M6P: 1; L major viab: -0.5; PMI activator: 1

How did Cc1ccc(S(=O)(=O)N(C)c2c(C)ccc(S(=O)(=O)NC(C)(C)C)c2C)cc1 do in these assays?
Diaphorase act: 0.8; WT yeast gro inh: 12.9; PMI act hi M6P: 0.9; L major viab: 98.9*; PMI activator: 0.9

How did O=S(=O)(c1cccs1)N1CCN(CC(O)COc2cccc(Br)c2)CC1 (centres undefined) do in these assays?
Diaphorase act: 0.8; WT yeast gro inh: 10.1; PMI act hi M6P: 0.9; L major viab: 98.1*; PMI activator: 0.9

Results for O=C(NCc1cccnc1)/C(=C/c1ccc(-c2cccc(C(F)(F)F)c2)o1)NC(=O)c1ccccc1 ?
Diaphorase act: 0.7; WT yeast gro inh: -13.4; PMI act hi M6P: 0.8; L major viab: 84.1*; PMI activator: 0.7

How did CCCC1(CCC)NC(=O)N(CC(=O)Nc2cccc(OC)c2)C1=O do in these assays?
Diaphorase act: 0.9; WT yeast gro inh: 63.8*; PMI act hi M6P: 1; L major viab: -8.4; PMI activator: 1
